Laboratory results: ChEMBL document CHEMBL5131563, “Accelerated Identification of Cell Active KRAS Inhibitory Macrocyclic Peptides using Mixture Libraries and Automated Ligand Identification System (ALIS) Technology” (J Med Chem, 2022)
Where a SMILES comes first, the peptide text is derived from it. Bridges are numbered along the chain shown (N, C = ends). [ ]: non-standard residue; d: D form. Ala(4-thiazolyl) = N[C@@H](Cc1cscn1)C(=O)O; Bip = N[C@@H](Cc1ccc(-c2ccccc2)cc1)C(=O)O; Dip = N[C@H](C(=O)O)C(c1ccccc1)c1ccccc1; Ala(cPent) = N[C@@H](CC1CCCC1)C(=O)O; hPhe = N[C@@H](CCc1ccccc1)C(=O)O; Cha = N[C@@H](CC1CCCCC1)C(=O)O; hLeu = CC(C)CC[C@H](N)C(=O)O; Nle = CCCC[C@H](N)C(=O)O; Dab = NCC[C@H](N)C(=O)O; Nva = CCC[C@H](N)C(=O)O

Key:
GTPase KRas = GTPase KRas (Homo sapiens, UniProt P01116, G12D); assay: Inhibition of recombinant biotinylated KRAS G12D mutant (unknown origin) assessed as inhibition of SOS-catalyzed nucleotide exchange preincubated for 60 mins followed by addition of human SOS protein and unlabeled GTP and measured after 60 mins by TR-FRET analysis
Outline: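 Biotinylated KRAS G12D was treated in EDTA buffer (1 h, RT), then loaded at 90 nM with 900 nM Bodipy-GDP and 15 nM Tb-streptavidin in Mg2+ buffer, HEPES pH 7.5 (6 h, RT). It was used at 1.5 nM assay solution with a 10-point, 3-fold DMSO compound series for 60 min at RT. A solution of 120 nM human SOS plus GTP was added for 60 min. The read-out was TR-FRET at 520/495 nm, normalized to DMSO and saturating-inhibitor controls, with a 4-parameter fit.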

[1] = Stability in human HeLa cell homogenate assessed as half life by LC-MS/MS analysis; type: ADME, cell-based
Outline: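 HeLa cells suspended at 1 × 10^6 cells/mL, probe-sonicated on ice until homogeneous, stored frozen at –20 °C. Peptides incubated with homogenate (1 × 10^6 cells/mL equivalent); peptide loss over time quantified by LC-MS/MS to derive t1/2.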

GTPase KRas, sequence (P01116 whole entry G12D): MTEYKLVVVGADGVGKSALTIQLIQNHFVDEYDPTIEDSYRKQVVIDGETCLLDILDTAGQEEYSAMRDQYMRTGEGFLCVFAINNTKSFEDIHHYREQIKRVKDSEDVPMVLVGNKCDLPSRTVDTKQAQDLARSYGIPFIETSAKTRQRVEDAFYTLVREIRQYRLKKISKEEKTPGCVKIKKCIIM

Row | SMILES | IC50 (GTPase KRas) [µM] | half-life [1] [min]
1 | CC[C@H](C)[C@@H]1NC(=O)[C@H](Cc2ccc(O)cc2)NC(=O)[C@H](CC(C)C)NC(=O)[C@@H]2CCCN2C(=O)[C@@H](NC(=O)[C@H](CCCNC(=N)N)NC(=O)[C@H](CCCNC(=N)N)NC(C)=O)CSSC[C@@H](C(=O)N[C@@H](CCCNC(=N)N)C(=O)N[C@@H](CCCNC(=N)N)C(N)=O)NC(=O)[C@H](C(C)C)NC(=O)[C@@H]2CCCN2C(=O)[C@H](CC(=O)O)NC(=O)[C@H](Cc2ccc(O)cc2)NC(=O)[C@H](Cc2cscn2)NC1=O (Ac-RRCPLYI[Ala(4-thiazolyl)]YDPVCRR-NH2; disulfide 3-13) | 2.27 | 22
2 | CC[C@H](C)[C@@H]1NC(=O)[C@H](Cc2ccc(O)cc2)NC(=O)[C@H](CC(C)C)NC(=O)[C@@H]2CCCN2C(=O)[C@@H](NC(=O)[C@H](CCCNC(=N)N)NC(=O)[C@H](CCCNC(=N)N)NC(C)=O)CSSC[C@@H](C(=O)N[C@@H](CCCNC(=N)N)C(=O)N[C@@H](CCCNC(=N)N)C(N)=O)NC(=O)[C@H](C(C)C)NC(=O)[C@@H]2CCCN2C(=O)[C@H](CC(=O)O)NC(=O)[C@H](C(c2ccccc2)c2ccccc2)NC(=O)[C@H](CCN)NC1=O (Ac-RRCPLYI[Dab][Dip]DPVCRR-NH2; disulfide 3-13) | > 11.1 | 34
3 | CCCC[C@@H]1NC(=O)[C@H]([C@@H](C)CC)NC(=O)[C@H](Cc2ccc(O)cc2)NC(=O)[C@H](CC(C)C)NC(=O)[C@@H]2CCCN2C(=O)[C@@H](NC(=O)[C@H](CCCNC(=N)N)NC(=O)[C@H](CCCNC(=N)N)NC(C)=O)CSSC[C@@H](C(=O)N[C@@H](CCCNC(=N)N)C(=O)N[C@@H](CCCNC(=N)N)C(N)=O)NC(=O)[C@H](C(C)C)NC(=O)[C@@H]2CCCN2C(=O)[C@H](CC(=O)O)NC(=O)[C@H](Cc2ccc(O)cc2)NC1=O (Ac-RRCPLYI[Nle]YDPVCRR-NH2; disulfide 3-13) | > 11.1 | 25
4 | CCCC[C@@H]1NC(=O)[C@H]([C@@H](C)CC)NC(=O)[C@H](Cc2ccc(O)cc2)NC(=O)[C@H](CC(C)C)NC(=O)[C@@H]2CCCN2C(=O)[C@@H](NC(=O)[C@H](CCCNC(=N)N)NC(=O)[C@H](CCCNC(=N)N)NC(C)=O)CSSC[C@@H](C(=O)N[C@@H](CCCNC(=N)N)C(=O)N[C@@H](CCCNC(=N)N)C(N)=O)NC(=O)[C@H](C(C)C)NC(=O)[C@@H]2CCCN2C(=O)[C@H](CC(=O)O)NC(=O)[C@H](CC2CCCCC2)NC1=O (Ac-RRCPLYI[Nle][Cha]DPVCRR-NH2; disulfide 3-13) | > 11.1 | 26
5 | CC(=O)N[C@@H](CCCNC(=N)N)C(=O)N[C@@H](CCCNC(=N)N)C(=O)N[C@H]1CSSC[C@@H](C(=O)N[C@@H](CCCNC(=N)N)C(=O)N[C@@H](CCCNC(=N)N)C(N)=O)NC(=O)[C@H](C(C)C)NC(=O)[C@@H]2CCCN2C(=O)[C@H](CC(=O)O)NC(=O)[C@H](Cc2ccc(O)cc2)NC(=O)[C@H](CO)NC(=O)[C@H](CC2CCCC2)NC(=O)[C@H](Cc2ccc(O)cc2)NC(=O)[C@H](CC(C)C)NC(=O)[C@@H]2CCCN2C1=O (Ac-RRCPLY[Ala(cPent)]SYDPVCRR-NH2; disulfide 3-13) | > 11.1 | 23
6 | CCC[C@@H]1NC(=O)[C@H](Cc2ccc(O)cc2)NC(=O)[C@H](CC(C)C)NC(=O)[C@@H]2CCCN2C(=O)[C@@H](NC(=O)[C@H](CCCNC(=N)N)NC(=O)[C@H](CCCNC(=N)N)NC(C)=O)CSSC[C@@H](C(=O)N[C@@H](CCCNC(=N)N)C(=O)N[C@@H](CCCNC(=N)N)C(N)=O)NC(=O)[C@H](C(C)C)NC(=O)[C@@H]2CCCN2C(=O)[C@H](CC(=O)O)NC(=O)[C@H](Cc2ccc(O)cc2)NC(=O)[C@H](CO)NC1=O (Ac-RRCPLY[Nva]SYDPVCRR-NH2; disulfide 3-13) | > 11.1 | 19
7 | CC(=O)N[C@@H](CCCNC(=N)N)C(=O)N[C@@H](CCCNC(=N)N)C(=O)N[C@H]1CSSC[C@@H](C(=O)N[C@@H](CCCNC(=N)N)C(=O)N[C@@H](CCCNC(=N)N)C(N)=O)NC(=O)[C@H](C(C)C)NC(=O)[C@@H]2CCCN2C(=O)[C@H](CC(=O)O)NC(=O)[C@H](Cc2ccc(O)cc2)NC(=O)[C@H](CO)NC(=O)[C@H](CCC(C)C)NC(=O)[C@H](Cc2ccc(O)cc2)NC(=O)[C@H](CC(C)C)NC(=O)[C@@H]2CCCN2C1=O (Ac-RRCPLY[hLeu]SYDPVCRR-NH2; disulfide 3-13) | > 11.1 | 28
8 | CC[C@H](C)[C@@H]1NC(=O)[C@H](Cc2ccc(-c3ccccc3)cc2)NC(=O)[C@H](CC(C)C)NC(=O)[C@@H]2CCCN2C(=O)[C@@H](NC(=O)[C@H](CCCNC(=N)N)NC(=O)[C@H](CCCNC(=N)N)NC(C)=O)CSSC[C@@H](C(=O)N[C@@H](CCCNC(=N)N)C(=O)N[C@@H](CCCNC(=N)N)C(N)=O)NC(=O)[C@H](C(C)C)NC(=O)[C@@H]2CCCN2C(=O)[C@H](CC(=O)O)NC(=O)[C@H](Cc2ccc(O)cc2)NC(=O)[C@H](CO)NC1=O (Ac-RRCPL[Bip]ISYDPVCRR-NH2; disulfide 3-13) | 0.007 | 55
9 | CCC[C@@H]1NC(=O)[C@H](Cc2ccc(-c3ccccc3)cc2)NC(=O)[C@H](CC(C)C)NC(=O)[C@@H]2CCCN2C(=O)[C@@H](NC(=O)[C@H](CCCNC(=N)N)NC(=O)[C@H](CCCNC(=N)N)NC(C)=O)CSSC[C@@H](C(=O)N[C@@H](CCCNC(=N)N)C(=O)N[C@@H](CCCNC(=N)N)C(N)=O)NC(=O)[C@H](C(C)C)NC(=O)[C@@H]2CCCN2C(=O)[C@H](CC(=O)O)NC(=O)[C@H](Cc2ccc(O)cc2)NC(=O)[C@H](CO)NC1=O (Ac-RRCPL[Bip][Nva]SYDPVCRR-NH2; disulfide 3-13) | 0.604 | 26
10 | CC(=O)N[C@@H](CCCNC(=N)N)C(=O)N[C@@H](CCCNC(=N)N)C(=O)N[C@H]1CSSC[C@@H](C(=O)N[C@@H](CCCNC(=N)N)C(=O)N[C@@H](CCCNC(=N)N)C(N)=O)NC(=O)[C@H](C(C)C)NC(=O)[C@@H]2CCCN2C(=O)[C@H](CC(=O)O)NC(=O)[C@H](Cc2ccc(O)cc2)NC(=O)[C@H](CO)NC(=O)[C@H](CCC(C)C)NC(=O)[C@H](Cc2ccc(-c3ccccc3)cc2)NC(=O)[C@H](CC(C)C)NC(=O)[C@@H]2CCCN2C1=O (Ac-RRCPL[Bip][hLeu]SYDPVCRR-NH2; disulfide 3-13) | > 11.1 | 17
11 | CC[C@H](C)[C@@H]1NC(=O)[C@H](CC2CCCCC2)NC(=O)[C@H](CC(C)C)NC(=O)[C@@H]2CCCN2C(=O)[C@@H](NC(=O)[C@H](CCCNC(=N)N)NC(=O)[C@H](CCCNC(=N)N)NC(C)=O)CSSC[C@@H](C(=O)N[C@@H](CCCNC(=N)N)C(=O)N[C@@H](CCCNC(=N)N)C(N)=O)NC(=O)[C@H](C(C)C)NC(=O)[C@@H]2CCCN2C(=O)[C@H](CC(=O)O)NC(=O)[C@H](Cc2ccc(O)cc2)NC(=O)[C@H](CO)NC1=O (Ac-RRCPL[Cha]ISYDPVCRR-NH2; disulfide 3-13) | 0.161 | 21
12 | CC(=O)N[C@@H](CCCNC(=N)N)C(=O)N[C@@H](CCCNC(=N)N)C(=O)N[C@H]1CSSC[C@@H](C(=O)N[C@@H](CCCNC(=N)N)C(=O)N[C@@H](CCCNC(=N)N)C(N)=O)NC(=O)[C@H](C(C)C)NC(=O)[C@@H]2CCCN2C(=O)[C@H](CC(=O)O)NC(=O)[C@H](Cc2ccc(O)cc2)NC(=O)[C@H](CO)NC(=O)[C@H](CC2CCCC2)NC(=O)[C@H](CC2CCCCC2)NC(=O)[C@H](CC(C)C)NC(=O)[C@@H]2CCCN2C1=O (Ac-RRCPL[Cha][Ala(cPent)]SYDPVCRR-NH2; disulfide 3-13) | > 11.1 | 21
13 | CCC[C@@H]1NC(=O)[C@H](CC2CCCCC2)NC(=O)[C@H](CC(C)C)NC(=O)[C@@H]2CCCN2C(=O)[C@@H](NC(=O)[C@H](CCCNC(=N)N)NC(=O)[C@H](CCCNC(=N)N)NC(C)=O)CSSC[C@@H](C(=O)N[C@@H](CCCNC(=N)N)C(=O)N[C@@H](CCCNC(=N)N)C(N)=O)NC(=O)[C@H](C(C)C)NC(=O)[C@@H]2CCCN2C(=O)[C@H](CC(=O)O)NC(=O)[C@H](Cc2ccc(O)cc2)NC(=O)[C@H](CO)NC1=O (Ac-RRCPL[Cha][Nva]SYDPVCRR-NH2; disulfide 3-13) | > 11.1 | 27
14 | CC(=O)N[C@@H](CCCNC(=N)N)C(=O)N[C@@H](CCCNC(=N)N)C(=O)N[C@H]1CSSC[C@@H](C(=O)N[C@@H](CCCNC(=N)N)C(=O)N[C@@H](CCCNC(=N)N)C(N)=O)NC(=O)[C@H](C(C)C)NC(=O)[C@@H]2CCCN2C(=O)[C@H](CC(=O)O)NC(=O)[C@H](Cc2ccc(O)cc2)NC(=O)[C@H](CO)NC(=O)[C@H](CCC(C)C)NC(=O)[C@H](CC2CCCCC2)NC(=O)[C@H](CC(C)C)NC(=O)[C@@H]2CCCN2C1=O (Ac-RRCPL[Cha][hLeu]SYDPVCRR-NH2; disulfide 3-13) | > 11.1 | 25
15 | CC[C@H](C)[C@@H]1NC(=O)[C@H](CCc2ccccc2)NC(=O)[C@H](CC(C)C)NC(=O)[C@@H]2CCCN2C(=O)[C@@H](NC(=O)[C@H](CCCNC(=N)N)NC(=O)[C@H](CCCNC(=N)N)NC(C)=O)CSSC[C@@H](C(=O)N[C@@H](CCCNC(=N)N)C(=O)N[C@@H](CCCNC(=N)N)C(N)=O)NC(=O)[C@H](C(C)C)NC(=O)[C@@H]2CCCN2C(=O)[C@H](CC(=O)O)NC(=O)[C@H](Cc2ccc(O)cc2)NC(=O)[C@H](CO)NC1=O (Ac-RRCPL[hPhe]ISYDPVCRR-NH2; disulfide 3-13) | 1.39 | 37
16 | CC(=O)N[C@@H](CCCNC(=N)N)C(=O)N[C@@H](CCCNC(=N)N)C(=O)N[C@H]1CSSC[C@@H](C(=O)N[C@@H](CCCNC(=N)N)C(=O)N[C@@H](CCCNC(=N)N)C(N)=O)NC(=O)[C@H](C(C)C)NC(=O)[C@@H]2CCCN2C(=O)[C@H](CC(=O)O)NC(=O)[C@H](Cc2ccc(O)cc2)NC(=O)[C@H](CO)NC(=O)[C@H](CC2CCCC2)NC(=O)[C@H](CCc2ccccc2)NC(=O)[C@H](CC(C)C)NC(=O)[C@@H]2CCCN2C1=O (Ac-RRCPL[hPhe][Ala(cPent)]SYDPVCRR-NH2; disulfide 3-13) | > 11.1 | 16
